Data set [1] has as its system L929. Kind of data set: Cytotoxicity against mouse L929 cells assessed as effect on morphological changes at 0.13 to 2 mg/ml by microscopic analysis. The following applies: dose 0.13-2 mg/ml. Type of data set: cell-based. In outline:
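HeLa and L929 cells were examined by microscopy for morphological change after incubation with compound at the MTT-assay concentrations.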

Data set [2] has as its system L929. As to the kind of experiment: Cytotoxicity against mouse L929 cells assessed as increase in cell viability at 0.13 to 2 mg/ml measured after 48 hrs by MTT assay relative to control. The data set is classed as cell-based. The following applies: l929, 48 h, dose 0.13-2 mg/ml. The gist of the method:
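MTT assay. HeLa or L929 cells were seeded at 1×10^4/well in DMEM with 10% FBS and grown 12 h at 37 °C. They were exposed to 0.13–2 mg/mL compound (DMSO stock) for 48 h, then given 0.5 mg/mL MTT for 3 h at 37 °C. Formazan was dissolved in DMSO and read at 490 nm. Survival % was blank-corrected against the 0.5% DMSO medium control.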
For orientation: Tetrazolium dyes change colour on reduction, which living cells bring about.

The target of data set [3] is Metallo-beta-lactamase type 2 (Klebsiella pneumoniae) (UniProt C7C422). As to the kind of experiment: Binding affinity to wild type N-terminal His6-tagged Klebsiella pneumoniae NDM-1 expressed in Escherichia coli BL21 assessed as formation of compound-intact protein complex by measuring molecular weight measured after 20 mins by ESI-MS analysis. The gist of the method:
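NDM-1 (20 µM) incubated 20 min with equimolar compound in 20 mM ammonium acetate. Native sample infused by nano-ESI with spray held ~20 min at 150 V. For the denatured sample, an equal volume of acetonitrile with 0.5% formic acid was added before syringe-pump loading at 5 µL/min. Complex formation was read from mass.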

Data set [4] shares this target. As to the kind of experiment: Inhibition of wild type N-terminal His6-tagged Klebsiella pneumoniae NDM-1 expressed in Escherichia coli BL21 assessed as ratio of Kinact/Ki using nitrocefin as substrate measured after 30 mins. In outline:
(§1)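 1 nM purified His6-NDM-1 was mixed with varying compound concentrations in 50 mM phosphate buffer ± 50 µM ZnSO4 with BSA. Nitrocefin was added at 7× Km and velocity read at 482 nm, in triplicate. ln(% residual activity) versus incubation time gave kobs, which was fitted hyperbolically against concentration for KI and kinact.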

Data set [5] has the same target. Kind of data set: Inhibition of wild type N-terminal His6-tagged Klebsiella pneumoniae NDM-1 expressed in Escherichia coli BL21 assessed as inactivation constant using nitrocefin as substrate measured after 30 mins. The gist of the method:
as §1

For data set [6] the target is unchanged. As to the kind of experiment: (§2) Inhibition of wild type N-terminal His6-tagged Klebsiella pneumoniae NDM-1 expressed in Escherichia coli BL21 using nitrocefin as substrate measured after 30 mins. In outline:
as §1

Data set [7] addresses Metallo-beta-lactamase type 2 (Klebsiella pneumoniae, UniProt C7C422). The data set is described as §2. The gist of the method: as §1
Data set [8] has as its system Enterobacter cloacae. Kind of data set: Potentiation of meropenem-induced antibacterial activity against NDM-1 producing Enterobacter cloacae isolate 10 infected in Galleria mellonella assessed as increase in larvae survival at 10 mg/kg pretreated for 1hr with compound followed by bacterial infection and measured after 48 hrs (reference value: 20 %). The data set is classed as functional. The following applies: time 49 hrs.

Chain of Metallo-beta-lactamase type 2 (Klebsiella pneumoniae) (C7C422 whole entry, the tested form may be a part): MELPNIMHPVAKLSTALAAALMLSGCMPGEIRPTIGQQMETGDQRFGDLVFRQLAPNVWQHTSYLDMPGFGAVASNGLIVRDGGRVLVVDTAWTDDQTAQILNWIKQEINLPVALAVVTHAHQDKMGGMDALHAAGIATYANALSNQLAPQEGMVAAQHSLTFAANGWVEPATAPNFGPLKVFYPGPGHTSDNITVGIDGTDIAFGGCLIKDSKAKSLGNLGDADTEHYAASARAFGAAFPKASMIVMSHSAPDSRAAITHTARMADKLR
Chain of Metallo-beta-lactamase type 2 (C7C422 whole entry): as the sequence (C7C422 whole entry, the tested form may be a part) above

Broadly, the IC50 is the concentration at which inhibition is half-maximal. Regarding `CC(C)(C)OC(=O)NCCn1[se]c2ccccc2c1=O`, the Activity result is “Non-Toxic” in data set [1], 70% in data set [2], 26300 Da in data set [3] and 60% in data set [8]. In data set [4], the Ratio amounted to 0.067 mM⁻¹ s⁻¹. For the same compound, the Kinact in data set [5] is 0.068 min⁻¹. Moreover, the inhibition entry in data set [6] is “Dose-dependent effect”. The same compound yielded a half-inhibitory concentration (IC50) in data set [7] of 13 µM.

The values above are taken from ChEMBL document CHEMBL4673212, “Investigation of synergistic antimicrobial effects of the drug combinations of meropenem and 1,2-benzisoselenazol-3(2H)-one derivatives on carbapenem-resistant Enterobacteriaceae producing NDM-1” (Eur J Med Chem, 2018).
